ChEMBL document CHEMBL5338764, “Prodrug Strategies for the Development of β-l-5-((E)-2-Bromovinyl)-1-((2S,4S)-2-(hydroxymethyl)-1,3-(dioxolane-4-yl))uracil (l-BHDU) against Varicella Zoster Virus (VZV)” (J Med Chem, 2023)

Legend:
Human alphaherpesvirus 3 [1] = assay: Antiviral activity against VZV infected HFF cells assessed as reduction in viral replication; assay type: functional, organism-based; details: Human alphaherpesvirus 3, HFF
HFF = assay: Cytotoxicity against HFF cells assessed as cell growth inhibition upto 200 uM; assay type: toxicity, cell-based; details: human
[2] = Selectivity index, ratio of CC50 for HFF cells to EC50 for VZV infected HFF cells; assay type: toxicity; details: human, read-out: Selectivity Index
[3] = Selectivity index, ratio of CC50 for human ARPE-19 cells to EC50 for VZV infected human ARPE-19 cells; assay type: toxicity; details: VZV infected ARPE-19 cells, read-out: Selectivity Index
[4] = Drug concentration in BALB/c mouse plasma at 11.4 mg/kg, po via gavage measured after 20 mins by LC-MS/MS analysis; assay type: ADME, organism-based
In short: (§1)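 BALB/c mice of both sexes (N = 15 per sex per group) received a single oral gavage dose: 11.4 mg/kg L-BHDU or an equimolar 22.5 mg/kg of the POM prodrug, in Cremophor–DMSO–saline (1:1:8). Three mice per group were bled by cardiac puncture under isoflurane at 20, 40, 60 and 120 min into heparin. Plasma (AZT internal standard, 20 ng/mL) was methanol-precipitated and L-BHDU quantified by LC-MS/MS (negative ESI).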

[5] = Drug concentration in BALB/c mouse plasma at 11.4 mg/kg, po via gavage measured after 40 mins by LC-MS/MS analysis; assay type: ADME, organism-based; in short: as §1
[6] = Drug concentration in BALB/c mouse plasma at 11.4 mg/kg, po via gavage measured after 60 mins by LC-MS/MS analysis; assay type: ADME, organism-based; in short: as §1
Human alphaherpesvirus 3 [7] = assay: Antiviral activity against VZV expressing ORF57-TS mutant infected human ARPE-19 cells assessed as reduction in viral replication treated for 72 hrs by bioluminescence imaging analysis; assay type: functional, organism-based; details: Human alphaherpesvirus 3, ARPE-19, 72 h
[8] = Stability of compound in gastric juice; assay type: ADME; details: simulated gi fluid
[9] = Stability of compound in intestinal juice; assay type: ADME; details: simulated gi fluid
[10] = Prodrug conversion in mouse liver homogenate assessed as concentration of L-BHDU formation at 0.3 ug/ml measured immediately by LC-MS/MS analysis; assay type: ADME, tissue-based; details: dose 0.3 µg/ml
In short: (§2)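 Liver homogenate from untreated BALB/c mice was spiked with prodrug at 0.3 μg/mL, with azidothymidine internal standard at 20 ng/mL final, and incubated at 37 °C. Reactions were stopped with 2 volumes of methanol at 0, 2, 4, 10, 30 and 60 min. Supernatants were dried and reconstituted in 50% methanol. Prodrug, L-BHDU and L-BHDU-MP were quantified by LC-MS/MS against calibration curves.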

[11] = Prodrug conversion in mouse liver homogenate assessed as concentration of L-BHDU formation at 0.3 ug/ml measured after 2 mins by LC-MS/MS analysis; assay type: ADME, tissue-based; details: dose 0.3 µg/ml; in short: as §2
[12] = Prodrug conversion in mouse liver homogenate assessed as concentration of L-BHDU formation at 0.3 ug/ml measured after 4 mins by LC-MS/MS analysis; assay type: ADME, tissue-based; details: dose 0.3 µg/ml; in short: as §2
[13] = Prodrug conversion in mouse liver homogenate assessed as concentration of L-BHDU formation at 0.3 ug/ml measured after 10 mins by LC-MS/MS analysis; assay type: ADME, tissue-based; details: dose 0.3 µg/ml; in short: as §2
[14] = Prodrug conversion in mouse liver homogenate assessed as concentration of L-BHDU formation at 0.3 ug/ml measured after 30 mins by LC-MS/MS analysis; assay type: ADME, tissue-based; details: 0.5 h, dose 0.3 µg/ml; in short: as §2
[15] = Prodrug conversion in mouse liver homogenate assessed as concentration of L-BHDU formation at 0.3 ug/ml measured after 60 mins by LC-MS/MS analysis; assay type: ADME, tissue-based; details: in vitro, 1 h; in short: as §2
[16] = Stability in mouse liver homogenate assessed as compound remaining at 0.3 ug/ml measured immediately by LC-MS/MS analysis; assay type: ADME, tissue-based; details: tissue homogenate, dose 0.3 µg/ml; in short: as §2
[17] = Stability in mouse liver homogenate assessed as compound remaining at 0.3 ug/ml measured after 2 mins by LC-MS/MS analysis; assay type: ADME, tissue-based; details: tissue homogenate, dose 0.3 µg/ml; in short: as §2
[18] = Stability in mouse liver homogenate assessed as compound remaining at 0.3 ug/ml measured after 4 mins by LC-MS/MS analysis; assay type: ADME, tissue-based; details: tissue homogenate, dose 0.3 µg/ml; in short: as §2
[19] = Stability in mouse liver homogenate assessed as compound remaining at 0.3 ug/ml measured after 10 mins by LC-MS/MS analysis; assay type: ADME, tissue-based; details: tissue homogenate, dose 0.3 µg/ml; in short: as §2
[20] = Stability in mouse liver homogenate assessed as compound remaining at 0.3 ug/ml measured after 30 mins by LC-MS/MS analysis; assay type: ADME, tissue-based; details: tissue homogenate, 0.5 h, dose 0.3 µg/ml; in short: as §2
[21] = Prodrug conversion in BALB/c mouse assessed as concentration of L-BHDU formation at 22.5 mg/kg, po via gavage measured immediately by LC-MS/MS analysis; assay type: ADME, organism-based; details: in vivo
[22] = Prodrug conversion in BALB/c mouse assessed as concentration of L-BHDU formation at 22.5 mg/kg, po via gavage measured after 20 mins by LC-MS/MS analysis; assay type: ADME, organism-based; details: in vivo; in short: as §1
[23] = Prodrug conversion in BALB/c mouse assessed as concentration of L-BHDU formation at 22.5 mg/kg, po via gavage measured after 40 mins by LC-MS/MS analysis; assay type: ADME, organism-based; details: in vivo; in short: as §1
[24] = Prodrug conversion in BALB/c mouse assessed as concentration of L-BHDU formation at 22.5 mg/kg, po via gavage measured after 60 mins by LC-MS/MS analysis; assay type: ADME, organism-based; details: in vivo, 1 h; in short: as §1
[25] = Prodrug conversion in BALB/c mouse assessed as concentration of L-BHDU formation at 22.5 mg/kg, po via gavage measured after 120 mins by LC-MS/MS analysis; assay type: ADME, organism-based; details: in vivo, 2 h; in short: as §1
[26] = Prodrug conversion in BALB/c mouse assessed as AUC of L-BHDU at 22.5 mg/kg, po via gavage measured upto 120 mins by LC-MS/MS analysis; assay type: ADME, organism-based; parameters: time < 120 min, dose 22.5 mg/kg, route po; details: in vivo, 2 h; in short: as §1
[27] = Prodrug conversion in BALB/c mouse assessed as Tmax of L-BHDU at 22.5 mg/kg, po via gavage measured upto 120 mins by LC-MS/MS analysis; assay type: ADME, organism-based; details: in vivo, 2 h; in short: as §1
[28] = Prodrug conversion in BALB/c mouse assessed as Cmax of L-BHDU at 22.5 mg/kg, po via gavage measured upto 120 mins by LC-MS/MS analysis; assay type: ADME, organism-based; parameters: dose 22.5 mg/kg, time < 120 min, route po; details: in vivo, 2 h; in short: as §1
Human alphaherpesvirus 3 [29] = assay: Antiviral activity against VZV infected human ARPE-19 cells assessed as reduction in viral replication treated for 72 hrs by bioluminescence imaging analysis; assay type: functional, organism-based; details: Human alphaherpesvirus 3, ARPE-19, 72 h
[30] = Cytotoxicity against human ARPE-19 cells assessed as reduction in cell viability treated for 72 hrs by neutral red assay; assay type: toxicity, cell-based
In short: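 ARPE-19 cells (DMEM, 10% heat-inactivated FBS, penicillin-streptomycin, amphotericin B; used within 30 passages) seeded 3 d, then exposed 72 h to a concentration range, higher than in antiviral runs, under the same conditions. Viability read by neutral red dye uptake; staurosporine as cell-death control. […] DMSO stocks diluted in DMSO and/or medium.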

[31] = Cytotoxicity against HFF cells assessed as reduction in cell viability; assay type: toxicity, cell-based; details: human
Human alphaherpesvirus 3 [32] = assay: Antiviral activity against VZV expressing ORF57-Luc infected human ARPE-19 cells assessed as reduction in viral replication treated for 72 hrs by bioluminescence imaging analysis; assay type: functional, organism-based; details: Human alphaherpesvirus 3, ARPE-19, 72 h
Human alphaherpesvirus 3 [33] = assay: Antiviral activity against VZV expressing ORF57-TK mutant infected human ARPE-19 cells assessed as reduction in viral replication treated for 72 hrs by bioluminescence imaging analysis; assay type: functional, organism-based; details: Human alphaherpesvirus 3, ARPE-19, 72 h
Human alphaherpesvirus 3 [34] = assay: Antiviral activity against VZV expressing ORF57-TKTS mutant infected human ARPE-19 cells assessed as reduction in viral replication treated for 72 hrs by bioluminescence imaging analysis; assay type: functional, organism-based; details: Human alphaherpesvirus 3, ARPE-19, 72 h

## O=c1[nH]c(=O)n([C@@H]2CO[C@H](CO)O2)cc1/C=C/Br
Human alphaherpesvirus 3 [1]
  EC50: 250 nM
HFF
  Activity: Non-Toxic
[2]
  selectivity ratio: > 909
[3]
  selectivity ratio: > 3880
[4]
  concentration at 20 min: 5620 ng/mL
[5]
  concentration at 40 min: 4500 ng/mL
[6]
  concentration at 1 h: 6180 ng/mL

## N[C@H](Cc1ccccc1)C(=O)OC[C@H]1OC[C@@H](n2cc(/C=C/Br)c(=O)[nH]c2=O)O1
[3]
  selectivity ratio: > 3480

## CC(C)C[C@H](N)C(=O)OC[C@H]1OC[C@@H](n2cc(/C=C/Br)c(=O)[nH]c2=O)O1
[3]
  selectivity ratio: > 2420

## NCC(=O)OC[C@H]1OC[C@@H](n2cc(/C=C/Br)c(=O)[nH]c2=O)O1
[3]
  selectivity ratio: > 2130

## CC[C@H](C)[C@H](N)C(=O)OC[C@H]1OC[C@@H](n2cc(/C=C/Br)c(=O)[nH]c2=O)O1
[3]
  selectivity ratio: > 1520

## C[C@@H](N)C(=O)OC[C@H]1OC[C@@H](n2cc(/C=C/Br)c(=O)[nH]c2=O)O1
[3]
  selectivity ratio: > 2960

## NC(=O)CC[C@H](N)C(=O)OC[C@H]1OC[C@@H](n2cc(/C=C/Br)c(=O)[nH]c2=O)O1
[3]
  selectivity ratio: > 794

## CC(C)(C)C(=O)OCOP(=O)(OCOC(=O)C(C)(C)C)OC[C@H]1OC[C@@H](n2cc(/C=C/Br)c(=O)[nH]c2=O)O1
Human alphaherpesvirus 3 [7]
  EC50: 1 nM
[3]
  selectivity ratio: > 2810
[8]
  Stability: Stable
[9]
  Stability: Stable
[10]
  Drug metabolism: 0.016 µg/mL
[11]
  Drug metabolism: 0.055 µg/mL
[12]
  Drug metabolism: 0.142 µg/mL
[13]
  Drug metabolism: 0.359 µg/mL
[14]
  Drug metabolism: 1.385 µg/mL
[15]
  Drug metabolism: 1.961 µg/mL
[16]
  Stability: 0.599 µg/mL
[17]
  Stability: 3.094 µg/mL
[18]
  Stability: 4.569 µg/mL
[19]
  Stability: 4.488 µg/mL
[20]
  Stability: 3.777 µg/mL
[21]
  Drug metabolism: 0 µg/mL
[22]
  Drug metabolism: 8.69 µg/mL
[23]
  Drug metabolism: 14.044 µg/mL
[24]
  Drug metabolism: 13.543 µg/mL
[25]
  Drug metabolism: 10.608 µg/mL
[26]
  AUC: 1680 µg·min/mL
[27]
  Tmax: 40 min
[28]
  Cmax: 10600 ng/mL

## N[C@@H](Cc1c[nH]c2ccccc12)C(=O)OC[C@H]1OC[C@@H](n2cc(/C=C/Br)c(=O)[nH]c2=O)O1
[3]
  selectivity ratio: > 1550

## O=C(OC[C@H]1OC[C@@H](n2cc(/C=C/Br)c(=O)[nH]c2=O)O1)[C@@H]1CCCN1
[3]
  selectivity ratio: > 1930

## CCCCCCCCCCCCCCCCOCCCOP(=O)(OC[C@H]1OC[C@@H](n2cc(/C=C/Br)c(=O)[nH]c2=O)O1)Oc1ccccc1 (stereo not given in full)
Human alphaherpesvirus 3 [29]
  EC50: 526 nM
[30]
  CC50 at 72 h: 18500 nM
[3]
  selectivity ratio: 35

## CC(C)[C@H](N)C(=O)OC[C@H]1OC[C@@H](n2cc(/C=C/Br)c(=O)[nH]c2=O)O1
[3]
  selectivity ratio: > 709

## CC(C)(N)C(=O)OC[C@H]1OC[C@@H](n2cc(/C=C/Br)c(=O)[nH]c2=O)O1
[3]
  selectivity ratio: > 2600

## CC(C)[C@@H](N)C(=O)OC[C@H]1OC[C@@H](n2cc(/C=C/Br)c(=O)[nH]c2=O)O1
[31]
  CC50: > 200000 nM
[3]
  selectivity ratio: > 3320

## CC(C)C(=O)OCOP(=O)(OCOC(=O)C(C)C)OC[C@H]1OC[C@@H](n2cc(/C=C/Br)c(=O)[nH]c2=O)O1
Human alphaherpesvirus 3 [7]
  EC50: 8 nM
Human alphaherpesvirus 3 [29]
  EC50: 34 nM
[30]
  CC50 at 72 h: > 100000 nM
[3]
  selectivity ratio: > 2920
Human alphaherpesvirus 3 [32]
  EC50: 40 nM
Human alphaherpesvirus 3 [33]
  EC50: > 2000 nM
Human alphaherpesvirus 3 [34]
  EC50: > 2000 nM

## N[C@@H](Cc1ccc(O)cc1)C(=O)OC[C@H]1OC[C@@H](n2cc(/C=C/Br)c(=O)[nH]c2=O)O1
[3]
  selectivity ratio: > 826

## CCCCCCCCCCCCCCCCCCOCCOP(=O)(OC[C@H]1OC[C@@H](n2cc(/C=C/Br)c(=O)[nH]c2=O)O1)Oc1ccccc1 (stereo not given in full)
Human alphaherpesvirus 3 [7]
  EC50: 1 nM
Human alphaherpesvirus 3 [29]
  EC50: 100 nM
[30]
  CC50 at 72 h: 33900 nM
[3]
  selectivity ratio: 339
Human alphaherpesvirus 3 [32]
  EC50: 820 nM
Human alphaherpesvirus 3 [33]
  EC50: > 2000 nM
Human alphaherpesvirus 3 [34]
  EC50: > 2000 nM
